Results: publication PMC5756068 (Nature chemical biology, 2016)

Columns and labels:
MDM2 [1] = test: shRNA-induced cell viability rescue, MDM2 knockdown; format: cell-based; conditions: shRNA cells transfected with peptide; triplicate
Panc 02.03 cells = test: Downstream effects of peptide expression, Western blot, Panc 02.03; format: cell-based
[2] = Downstream effect of peptide, gels of Fig. 4 and Supplementary Fig. 7; format: cell-based; conditions: triplicate; cell line not stated
MDM2 [3] = test: FRET microscopy, peptide-GFP and MDM2-mCherry; format: binding; conditions: HEK293T cells, confocal FRET microscopy, 48 h after transfection
Method in brief: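 HEK293T cells were seeded at 5 × 10^4 per well on poly-L-lysine-coated glass coverslips and kept at 37°C in 5% CO2. They were co-transfected with GFP-fused peptide and mCherry-fused target, then fixed with 4% paraformaldehyde 48 h later, washed in PBS and imaged by confocal FRET microscopy at room temperature. Laser power and PMT gain were held constant. […] excitation was used with FRET detection at […]. Net FRET was obtained by subtracting GFP bleed-through and mCherry direct emission. Controls expressed GFP and/or mCherry alone.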

Mia Paca-2 cells = test: Downstream effects of peptide expression, Western blot, Mia Paca-2; format: cell-based
RWP1 cells [4] = test: Downstream effects of peptide expression, Western blot, RWP1; format: cell-based, human
GCHFR = test: shRNA-induced cell viability rescue, GCHFR knockdown; format: cell-based; conditions: shRNA cells transfected with peptide; triplicate
HEK293T cells = test: Downstream effects of peptide expression, Western blot, HEK293T; format: cell-based, human
cell cycle = test: FACS analysis of cell cycle; format: cell-based; conditions: triplicate
SFN = test: shRNA-induced cell viability rescue, SFN knockdown; format: cell-based; conditions: shRNA cells transfected with peptide; triplicate
[5] = test system: AKT (S473) phosphorylation in RWP1 cells; test: Serum-induced AKT; format: cell-based, human; conditions: RWP1 starved 24 hours, 10% FBS for 20 minutes; Western blot
Method in brief: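 Peptide expressed or not in RWP1 cells, which were starved 24 h and then given 10% FBS for 20 min. Lysate proteins run on 10% Bis-Tris SDS-PAGE and transferred to PVDF. Blots probed with anti-AKT (1:1000) or anti-phospho-AKT S473 (1:1000), then HRP secondary (1:2500), with ECL detection. Paired with HEK293T cells treated the same way.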

RWP1 cells [6] = test: Cell viability with synthetic lipidated peptides, RWP1; format: cell-based, human; conditions: duplicate

## ETFSDLW
MDM2 [1]
  rescue of peptide phenotype by knockdown of MDM2: showed rescue of the peptide phenotype
Panc 02.03 cells
  p21 level: increase in p21 levels
  p53 level: decrease in degradation of p53
[2]
  P53 level: increasing P53 levels
MDM2 [3]
  FRET signal with MDM2: Positive FRET signals
Mia Paca-2 cells
  p21 level: increase in p21 levels
  p53 level: decrease in degradation of p53
RWP1 cells [4]
  p21 level: increase in p21 levels
  p53 level: decrease in degradation of p53

## VWCLHKE
GCHFR
  rescue of peptide phenotype by knockdown of GCHFR: showed rescue of the peptide phenotype

## RTLSQLYCSYGPLT
Panc 02.03 cells
  p21 level: increases the expression of p53 and p21
  p53 level: increases the expression of p53 and p21
RWP1 cells [4]
  p21 level: increases the expression of p53 and p21
  p53 level: increases the expression of p53 and p21

## PSSLAYSLKKH
HEK293T cells
  p21 level: did not affect the level of p53 and p21
  p53 level: did not affect the level of p53 and p21
Panc 02.03 cells
  p21 level: accumulation of p53 and p21
  p53 level: accumulation of p53 and p21
Mia Paca-2 cells
  p21 level: accumulation of p53 and p21
  p53 level: accumulation of p53 and p21
RWP1 cells [4]
  p21 level: accumulation of p53 and p21
  p53 level: accumulation of p53 and p21

## TEGPDSD
Panc 02.03 cells
  cyclin A2 expression: increase of cyclin A2 expression
[2]
  cdc2 level: decrease in cyclin B1 and cdc2 levels
  cyclin A level: increase in cyclin A
  cyclin B1 level: decrease in cyclin B1 and cdc2 levels
Cell cycle; FACS, DAPI, 24, 72 and 120 hours, cell line not stated
  effect on cell cycle: cell cycle arrest in G2
Cell cycle; different time points
  percentage of GFP positive cells vs GFP alone: similar
SFN
  rescue of peptide phenotype by knockdown of SFN: showed rescue of the peptide phenotype
Mia Paca-2 cells
  cdc2 expression: reduced expression of both cyclin B1 and cdc2
  cyclin A2 expression: increase of cyclin A2 expression
  cyclin B1 expression: reduced expression of both cyclin B1 and cdc2
RWP1 cells [4]
  cdc2 expression: reduced expression of both cyclin B1 and cdc2
  cyclin A2 expression: increase of cyclin A2 expression
  cyclin B1 expression: reduced expression of both cyclin B1 and cdc2

## KFFCTIL
[5]
  serum-induced AKT phosphorylation: inhibited the increase in AKT phosphorylation
HEK293T cells
  phospho-AKT (S473) level: did not affect the level of phospho-AKT
Panc 02.03 cells
  p21 level: increased the expression of p21
  phospho-AKT (S473) level: decrease of the level of phospho-AKT (S473)
RWP1 cells [4]
  p21 level: increased the expression of p21
  phospho-AKT (S473) level: decrease of the level of phospho-AKT (S473)

## Pal-NPFREKKFFCTIL-NH2 [GNG4-1]
RWP1 cells [6]
  effect on cell viability (in words): strong dosage dependent effects on cell viability

## Pal-PSSLAYSLKKH-OH [INCENP-1]
RWP1 cells [6]
  effect on cell viability (in words): strong dosage dependent effects on cell viability

## Pal-RTLSQLYCSYGPLT-OH [MUS81-1]
RWP1 cells [6]
  effect on cell viability (in words): strong dosage dependent effects on cell viability
